# Values without a mark were called inactive. Results filed as inconclusive are left out. Calls of active or inactive are those of the source.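 Rule for the calls, unless noted: active = RAM network inhibition above 8.4% in each of two replicates, 3 SD over the compound average; inconclusive = above 8.4% inhibition in only one replicate; inactive = 8.4% inhibition or less in each replicate.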
# What was measured:
# [1] = S. cerevisiae growth inhibition in permissive medium (OD615), pilot counter-assay for S. cerevisiae lifespan shortening project, permissive growth control (AID 705;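 active = growth inhibition above 25% in both replicates, a cutoff set 3 SD above the mean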); conditions: OD615, 24 h, at 10 µM, stronger effect = higher value
# How it was run: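 Timing: 24 h exposure, 30 °C / Material: Saccharomyces cerevisiae strain carrying genetically modified DeaD replicative-lifespan system / Signal: OD at 615 nm / Compound: 10 µM single dose, 0.25% DMSO / Medium: SC raffinose/galactose permissive medium / Evaluation: reduction in yeast growth (OD615)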
# [2] = S. cerevisiae growth inhibition in restrictive medium, OD615, pilot screen, restrictive growth control, yeast lifespan reduction project (AID 706;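 active = growth inhibition above a set limit, 3 SD over mean compound inhibition, in both replicates, cut at about 43% in these data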;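 note: modified DeaD lifespan yeast strain shifted to restrictive glucose medium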); conditions: OD615, 48 h, at 10 µM, stronger effect = higher value
# How it was run: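 System: Engineered S. cerevisiae DeaD strain | Detection: OD615 | Buffer or medium: CSMM-D glucose medium | Doses: 10 µM compound, 0.25% DMSO | Timing: 4 h pre-growth plus 48 h compound exposure, 30 °C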
# [3] = doxorubicin toxicity protection in MRP-1 cells – H69AR cells, CellTiter-Glo, duplicate, MRP-1 activator project, pilot screen (AID 807;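 active = viability increase at or above a cutoff of the median across tested compounds plus 3 SD, cut at about 8.5% in these data, passing the limit was not always enough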;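 note: compound pretreatment 18-22 h then 72 h combined with doxorubicin; 0% = doxorubicin alone and 100% = vehicle without doxorubicin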); conditions: H69AR viability with doxorubicin, CellTiter-Glo luminescence; at 10 µM; stronger effect = higher value
# [4] = viability of HCT116 without oncogenic beta-catenin – human colon tumor cells, pilot screen (AID 823;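 active = cell viability at or below a set limit in both duplicate runs, the limit being the all-compound median minus 4 SD, cut at about 23% in these data, passing the limit was not always enough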;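 note: 0% = wells killed by 20 µM Hyamine and 100% = untreated DMSO cell wells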); conditions: HCT116 beta-catenin knockout viability, CellTiter-Glo, 60 h; at 10 µM; stronger effect = lower value
# [5] = viability of PTEN-null HCT116 cells – cell-based, HCT116 clonal line, CellTiter-Glo, pilot screen (AID 824;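 active = viability at or below 27.92% in each of two runs, the all-compound median minus 4 SD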;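 note: 0% = 20 µM Hyamine control and 100% = vehicle cell control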); conditions: HCT116 PTEN-deleted viability, 60 h, at 10 µM, stronger effect = lower value
# [6] = RAM pathway blockade in budding yeast – dse1pr::URA3 reporter, 5-FOA selection, pilot screen (AID 869;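 active = inhibition over a set limit, the all-compound mean plus 3 SD, in both replicate runs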;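 note: 0% = DMSO wells with no growth and 100% = 10 µM 1-NA-PP1 with full growth; RAM network block rescues cells from 5-FOA so hits raise OD615 growth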); conditions: S. cerevisiae dse1pr::URA3 5-FOA growth, OD615, 2 d; at 10 µM; stronger effect = higher value; strain carries analog-sensitive mutant Cbk1 kinase
# [7] = RAM signaling pathway blockade in yeast – S. cerevisiae, Pdr1DBD-CYC8 efflux-inhibited sensitized strain, primary screen (AID 1298);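 note: 0% = DMSO untreated cells without growth and 100% = 10 µM 1-NA-PP1 full growth; higher means more yeast growth rescued from 5-FOA killing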; conditions: S. cerevisiae cbk1-as DSE1-URA3 strain, 5-FOA growth OD615, 2 d; at 50 µM; stronger effect = higher value
Compound,growth inhibition [1],growth inhibition [2],viability increase [3] [%],viability [4],viability [5],inhibition [6] [%],RAM network inhibition [7] [%]
O=C(CCCc1ccccc1)NCc1cn2ccsc2n1,-8.33%,6.95%,0.97,103%,105%,1.31,5.11
CCOc1ccc(N(CC(=O)OC)S(=O)(=O)c2c(C)noc2C)cc1,3.84%,-0.545%,-1.21,87.4%,95.1%,-0.69,-0.31
Cc1ccc(-n2c(SCC(=O)NCC3CCCO3)nc3c(c2=O)SCC3)cc1 (configuration not stated),-10.7%,-16.9%,-1.96,100%,96.7%,3.09,2.18
CS(=O)(=O)N(CC(=O)NCc1ccco1)c1cc(C(F)(F)F)ccc1Cl,0.43%,-4.23%,-3.09,99%,92.8%,0.68,2.65
N#CC1=C(N)SC(N)=C(C#N)C1C1CC=CCC1 (configuration not stated),-18.9%,-10.4%,-0.79,108%,97.5%,2.11,0.74
O=C(O)CCC(=O)c1ccc2c(c1)OCCO2,-6.04%,8.29%,-1.32,101%,103%,1.79,-1.36
O=C(Cn1cc2c(n1)CCCC2)NCCCN1CCN(Cc2ccccc2)CC1,-1.54%,-1.17%,-2.71,91.5%,93.2%,0.61,-0.1
CCOC(=O)N1CCN(c2ncnc3nc[nH]c23)CC1,-8.7%,-10.1%,-1.85,109%,106%,0.595,4.23
Cc1nnc(Sc2nc3c(c(=O)[nH]c(=O)n3C)n2Cc2ccccc2)s1,-11.6%,-12.4%,-0.33,101%,103%,1.61,0.73
CCCCCn1c(CCCNC(=O)CC)nc2ccccc21,-8.6%,-0.63%,-2.94,89%,97.6%,0.405,2.13
Cn1c(Cn2c(=O)sc3ccccc32)nnc1SCC(=O)NCc1ccc(F)cc1,-13.5%,-17.4%,-1.09,104%,95%,3.3,2.63
CC1CCCCN1CCNC(=O)c1cc2c(-c3ccccc3F)nn(C)c2s1 (configuration not stated),-3.09%,0.025%,-6.73,48%,59.6%,0.095,5.89
O=C(Nc1nc(-c2ccccn2)cs1)c1ccc(Cl)s1,94.1% (active),96.8% (active),-8.93,10.6% (active),22.1% (active),-1.18,-2.58
CC1(C)CC(=O)C=C(NC2CC(C)(C)NC(C)(C)C2)C1,-11.6%,-15.2%,-0.93,102%,98.8%,1.32,3.08
CCOc1ccc(CC(=O)N2CCN(c3ccc(N4CCOCC4)nn3)CC2)cc1OCC,-1.33%,8.3%,0.46,103%,106%,-0.385,6.26
CCN1CCN(CC(=O)NC2CCCC2)C(=O)C1=O,5.56%,-5%,0.46,114%,94.9%,1.52,1.79
O=C(Cc1n[nH]c(=O)c2ccccc12)NCc1ccccn1,-3.9%,-19.5%,-0.08,103%,99%,1.48,2.08
CCOc1ccc(C(F)(F)F)cc1NC(C)=O,-6.15%,-9.57%,-3.24,90.4%,90.3%,0.62,3.29

Compound,growth inhibition [1],growth inhibition [2],viability increase [3] [%],viability [4],viability [5],inhibition [6] [%],RAM network inhibition [7] [%]
C=C(C)Cn1c(C2CC(=O)N(Cc3ccccc3)C2)nc2ccccc21 (configuration not stated),-0.245%,-1.79%,-1.95,97.1%,93.2%,1.46,2.18
O=C(CN1CCOc2ccccc21)N1CCC(Cc2ccccc2)CC1,-3.59%,21.2%,-3.42,88%,95.1%,1.46,8.63
CCCCS(=O)CC(COc1ccc(Cl)cc1)OC(=O)c1ccccc1 (configuration not stated),-11.8%,-9.18%,3.23,76.1%,86.2%,0.42,5.86
Cc1ccc(O)c(C(=O)c2cnn(C(=O)Cc3csc(C)n3)c2)c1,-1.97%,1.6%,-0.48,98.9%,88.3%,-0.5,-1.67
CCOC(=O)N1CCN(C(=O)c2ccccc2Oc2ccccc2)CC1,-5.57%,0.11%,-1.94,91%,93.3%,-0.56,0.52
COc1ccc(OC)c(NC(=O)CSc2nnc(Cn3c(=O)sc4ccccc43)n2C)c1,-10.2%,-1.53%,-2.91,94.3%,86.5%,2.36,3.22
Cc1nn(Cc2nc(-c3cccs3)no2)c(C)c1Br,0.735%,12%,-1.13,103%,101%,1.93,3.61
CCOC1=NC(C(=O)O)c2ccccc2/C(=C(/C)Cl)N1 (configuration not stated),-4.61%,-27.8%,0.7,101%,96.8%,0.25,2.78
COc1ccc(C(=O)N2CCN(c3ccc(C)c(C)c3)CC2)cc1OC,-6.27%,-4.04%,-0.89,99.5%,92%,0.21,2.55
Cc1cc(NC(=O)COC(=O)c2ccc(F)c(S(=O)(=O)N3CCOCC3)c2)no1,-13.5%,-21.9%,-1.16,103%,96.8%,1.03,3.16
Cc1cc(N2C(=O)C3CC=CCC3C2=O)cc(C)c1Br (configuration not stated),-3.4%,-11.6%,-1.05,95.5%,95.2%,2.22,6.44
CCc1c(C(C)O)oc2ccc3c(C)cc(=O)oc3c12 (configuration not stated),-9.42%,2.23%,-3.86,84.3%,82.2%,1.06,6.56
CCOc1ccc(N(CC(=O)NCc2ccc(F)cc2)S(=O)(=O)c2c(C)noc2C)cc1,-15.6%,-8.36%,-1.36,99.3%,92.8%,2.25,2.84
CCNCCNC(=O)c1c(O)c2cccc3c2n(c1=O)CCC3,-22.8%,-19%,-3.02,82.6%,93.7%,0.7,0.57
CCOC(=O)c1ccc(N2C(=O)CC(SCC(N)C(=O)OCC)C2=O)cc1 (configuration not stated),-4.09%,-7.37%,-2.49,102%,85.6%,1.47,3.7
COc1ccc(OC)c(CNC(=O)Cc2c(C(=O)O)[nH]c3ccccc23)c1,-7.09%,-25%,-0.54,104%,101%,-0.185,5.43
CC(=O)c1c(C)[nH]c(C(=O)N2c3ccccc3CC2C)c1C (configuration not stated),-1.11%,3.09%,-0.41,92.3%,92.6%,0.755,3.82
Cn1c(=O)c2c(nc(SCc3cc4c(cc3Cl)OCO4)n2C)n(C)c1=O,-5.9%,-0.11%,-0.21,99.6%,100%,1.15,5.36

# Reference: PubChem BioAssay
